For orientation: IC50 means the concentration that gives 50% inhibition.

These results are taken from ChEMBL document CHEMBL3393048, “Discovery of potent cytotoxic ortho-aryl chalcones as new scaffold targeting tubulin and mitosis with affinity-based fluorescence” (J Med Chem, 2014).

Structures are written as SMILES.

The nature of experiment [1]: Antiproliferative activity against vincristine-resistant human HCT8 cells after 48 hrs by SRB method. Type of experiment: functional, cell-based. As to conditions: HCT-8, 48 h. Summed up:
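SRB assay. Cells in DMEM high glucose with 10% FBS were seeded at 5000/well and grown 24 h; a day-0 plate was fixed at that point. Compounds were added in triplicate for 48 h. Cells were fixed with TCA at 4 °C for 1 h, stained with 0.4% SRB, and the dye was solubilized in 10 mM Tris pH 10.4. OD was read at 515 nm with day-0 OD subtracted. IC50 came from nonlinear regression of dose–response curves from at least two independent experiments.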

For experiment [2], the system named is A549. Description: Induction of apoptosis in human A549 cells assessed as necrotic cells at 1 uM after 48 hrs by Annexin V-FITC/propidium iodide staining-based flow cytometry (reference value: 0.06%). Type of experiment: functional. (In general: A flow cytometer gives signals particle by particle.)
Experiment [3] relates to A549. Description: Induction of apoptosis in human A549 cells assessed as late apoptotic cells at 1 uM after 48 hrs by Annexin V-FITC/propidium iodide staining-based flow cytometry (reference value: 0.10%). The experiment is classed as functional.
The target of another experiment is Tubulin. Description: Inhibition of tubulin polymerization (unknown origin) by DAPI staining-based fluorescence microscopy. The experiment is classed as protein-complex assay, Homo sapiens. In short, it runs like this:
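Purified tubulin (99% pure; 20 μM as supplied) mixed with compound in general tubulin buffer (80 mM PIPES pH 6.9, 2.0 mM MgCl₂, 0.5 mM EGTA) with 1 mM GTP, 20% glycerol and DAPI reporter. Polymerization tracked kinetically at 37 °C as fluorescence rise (ex 360, em 450 nm). Duplicate wells per concentration. IC50 from at least two independent experiments.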

Experiment [4] has as its system A549. Description: Induction of apoptosis in human A549 cells assessed as viable cells at 0.5 uM after 48 hrs by Annexin V-FITC/propidium iodide staining-based flow cytometry (reference value: 99.37%). As to conditions: A549, 48 h, read-out: Activity. Type of experiment: functional.
For another experiment, the system named is A2780. Description: Antiproliferative activity against taxol-resistant human A2780 cells after 48 hrs by SRB method. Type of experiment: functional, cell-based. The settings on record: A2780, 48 h. Summed up:
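SRB assay. Cells in DMEM high glucose with 10% FBS were seeded at 5000/well and grown 24 h; a day-0 plate was fixed at that point. Compounds were added in triplicate for 48 h. IC50 came from nonlinear regression of dose–response curves from at least two independent experiments.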
For orientation: The SRB assay estimates cell density from bound dye.

A further experiment has as its target Tubulin (Homo sapiens) (UniProt P68371+Q9H4B7+P0DPH7+P68366+Q13509+Q71U36+P04350+Q3ZCM7+P07437+P68363+Q9BQE3+Q6PEY2+Q13885+Q9BVA1+Q9BUF5). Description: Binding affinity to tubulin (unknown origin) at 4 uM by fluorescence assay. As to conditions: TDE = time-dependent effect. Type of experiment: protein-complex assay. Summed up: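 Intrinsic fluorescence on tubulin binding. Compounds were mixed with tubulin (4 μM or 8 μM) in general tubulin buffer and incubated 30 min. Readings were excitation 430/emission 510 nm or excitation 365/emission 465 nm, with kinetic reads from mixing. ΔF = stable emission minus tubulin-only fluorescence. Optimal wavelengths were set by wavelength scanning.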

For experiment [5], the system named is A549. Description: Induction of apoptosis in human A549 cells assessed as late apoptotic cells at 0.75 uM after 48 hrs by Annexin V-FITC/propidium iodide staining-based flow cytometry (reference value: 0.10%). Type of experiment: functional.
The test system of experiment [6] is A549. Description: Induction of apoptosis in human A549 cells assessed as viable cells at 1 uM after 48 hrs by Annexin V-FITC/propidium iodide staining-based flow cytometry (reference value: 99.37%). The experiment is classed as functional. The settings on record: A549, 48 h, read-out: Activity.
A further experiment relates to MCF7. Description: Drug resistance index, ratio of IC50 for doxorubicin-resistant human MCF7 cells to IC50 for human MCF7 cells. The experiment is classed as functional. In short, it runs like this: (§1)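 Drug resistance index = IC50 in the resistant line / IC50 in its parental line. […] Pairs: A549/CDDP vs A549, MCF-7/DOX vs MCF-7, A2780/TAX vs A2780, HCT-8/VCT vs HCT-8.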

Experiment [7] has as its system A549. Description: Drug resistance index, ratio of IC50 for cis-platinum-resistant human A549 cells to IC50 for human A549 cells. Type of experiment: functional. Summed up:
as §1

Regarding `CN(C)c1ccc(/C=C/C(=O)c2ccccc2-c2ccc(F)cc2)cc1`, the IC50 amounted to 96 nM in experiment [1], 3.6 µM at Tubulin and 49 nM with A2780. In addition, the Activity was 7.91% with A549 [2], 42.86% in the experiment with A549 [3], “tde” at Tubulin (Homo sapiens) and 45.45% in the experiment with A549 [5]. Besides, the viability at 0.5 µM in the experiment with A549 [4] worked out at 12.3%. For the same compound, in the experiment on A549 [6], the viability at 1 µM was 8.21%. The “Ratio IC50” value was found to be 0.68 with MCF7 and 1.6 in the experiment with A549 [7].
